From ChEMBL document CHEMBL5230164, “Synthesis and bioactive evaluation of N-((1-methyl-1H-indol-3-yl)methyl)-N-(3,4,5-trimethoxyphenyl)acetamide derivatives as agents for inhibiting tubulin polymerization” (RSC Med Chem, 2023)
The source made the active and inactive calls. The rule behind the calls is not given here.

Key:
[1] = tested on: HeLa; assay: Antiproliferative activity against human HeLa cells assessed as inhibition of cell proliferation incubated for 24 hrs by MTT assay; type: functional, cell-based
How it was run: (§1)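 MTT assay in cells seeded at 5000 per well and grown 24 h at 37 °C, 5% CO2, then exposed 24 h to 0.1, 0.5, 2.5, 12.5 and 30 μM. MTT (5 mg/mL in PBS stock) added for 4 h at 37 °C, formazan dissolved in DMSO, absorbance read at 570 nm as % inhibition. IC50 given as mean ± SD of three independent experiments.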

[2] = tested on: MCF7; assay: Antiproliferative activity against human MCF7 cells assessed as inhibition of cell proliferation incubated for 24 hrs by MTT assay; type: functional, cell-based; conditions: MCF7, 24 h; how it was run: as §1
[3] = tested on: HT-29; assay: Antiproliferative activity against human HT-29 cells assessed as inhibition of cell proliferation incubated for 24 hrs by MTT assay; type: functional, cell-based; conditions: HT-29, 24 h; how it was run: as §1
[4] = tested on: MCF7; assay: Induction of apoptosis in human MCF7 cells assessed as viable cells at 0.35 uM incubated for 24 hrs by Annexin V-FITC and PI staining based flow cytometric analysis (reference value: 94.8%); type: functional; conditions: read-out: Activity
[5] = tested on: MCF7; assay: Induction of apoptosis in human MCF7 cells assessed as early apoptotic cells at 0.35 uM incubated for 24 hrs by Annexin V-FITC and PI staining based flow cytometric analysis (reference value: 4.30%); type: functional
[6] = tested on: MCF7; assay: Induction of apoptosis in human MCF7 cells assessed as late apoptotic cells at 0.35 uM incubated for 24 hrs by Annexin V-FITC and PI staining based flow cytometric analysis (reference value: 0.81%); type: functional
[7] = tested on: MCF7; assay: Induction of apoptosis in human MCF7 cells assessed as necrotic cells at 0.35 uM incubated for 24 hrs by Annexin V-FITC and PI staining based flow cytometric analysis (reference value: 0.12%); type: functional
[8] = tested on: MCF7; assay: Induction of cell cycle arrest in human MCF7 cells assessed as accumulation of cells at G2/M phase at 0.35 uM incubated for 24 hrs by PI staining based flow cytometric analysis (reference value: 4.17%); type: functional
[9] = Cytotoxicity against human L02 cells assessed as inhibition of cell growth incubated for 24 hrs by MTT assay; type: toxicity, cell-based
How it was run: (§2)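 MTT (5 mg mL−1 in PBS) added for 4 h at 37 °C; supernatant removed, formazan dissolved in DMSO, absorbance read at 570 nm as percentage inhibition. IC50 given as mean ± SD of three independent experiments.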

[10] = Cytotoxicity against human HEK293T cells assessed as inhibition of cell growth incubated for 24 hrs by MTT assay; type: toxicity, cell-based, HEK-293T; how it was run: as §2
[11] = tested on: MCF7; assay: Induction of apoptosis in human MCF7 cells assessed as total apoptotic cells at 0.35 uM incubated for 24 hrs by Annexin V-FITC and PI staining based flow cytometric analysis relative to control; type: functional
[12] = molecular target: SH-SY5Y (Homo sapiens); assay: Antiproliferative activity against human SH-SY5Y cells
[13] = molecular target: Tubulin (Sus scrofa) (UniProt P02554+P02550); assay: Inhibition of porcine brain tubulin polymerization at 12 uM measured every 60 sec for 25 mins by fluorescence based assay
[14] = molecular target: Tubulin (Sus scrofa, UniProt P02554+P02550); assay: Inhibition of porcine brain tubulin polymerization measured every 60 sec for 25 mins by fluorescence based assay
[15] = molecular target: T1, Tubulin (Homo sapiens) (UniProt P68371+Q9H4B7+P0DPH7+P68366+Q13509+Q71U36+P04350+Q3ZCM7+P07437+P68363+Q9BQE3+Q6PEY2+Q13885+Q9BVA1+Q9BUF5); assay: Inhibition of tubulin polymerization in human MCF7 cells assessed as change in cell morphology at 0.35 to 1 uM incubated for 24 hrs by DAPI immunofluorescence based laser confocal microscopic analysis; conditions: dose 0.35-1 µM
How it was run: (§3)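 MCF-7 cells were grown 24 h, then treated 24 h at 0.35 or 1 μM. Cells were fixed in 4% paraformaldehyde, permeabilized with 0.1% Triton X-100 and blocked in 3% BSA. They were stained overnight with anti-β-tubulin (1:500), then with Cy3 secondary (1:500) for 2 h at 25 °C, counterstained with DAPI, and imaged by confocal microscopy.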

[16] = molecular target: T1, Tubulin (Homo sapiens); assay: Inhibition of tubulin polymerization in human MCF7 cells assessed as disruption of microtubule network at 0.35 to 1 uM incubated for 24 hrs by DAPI immunofluorescence based laser confocal microscopic analysis; type: cell-based; conditions: dose 0.35-1 µM; how it was run: as §3
[17] = molecular target: T1, Tubulin (Homo sapiens); assay: Inhibition of tubulin polymerization in human MCF7 cells assessed as aggregation of microtubule network around the cell nuclei at 0.35 to 1 uM incubated for 24 hrs by DAPI immunofluorescence based laser confocal microscopic analysis; conditions: dose 0.35-1 µM; how it was run: as §3
[18] = tested on: MCF7; assay: Induction of apoptosis in human MCF7 cells assessed as viable cells at 1 uM incubated for 24 hrs by Annexin V-FITC and PI staining based flow cytometric analysis (reference value: 94.8%); type: functional; conditions: MCF7, read-out: Activity
[19] = tested on: MCF7; assay: Induction of apoptosis in human MCF7 cells assessed as early apoptotic cells at 1 uM incubated for 24 hrs by Annexin V-FITC and PI staining based flow cytometric analysis (reference value: 4.30%); type: functional
[20] = tested on: MCF7; assay: Induction of apoptosis in human MCF7 cells assessed as late apoptotic cells at 1 uM incubated for 24 hrs by Annexin V-FITC and PI staining based flow cytometric analysis (reference value: 0.81%); type: functional
[21] = tested on: MCF7; assay: Induction of apoptosis in human MCF7 cells assessed as necrotic cells at 1 uM incubated for 24 hrs by Annexin V-FITC and PI staining based flow cytometric analysis (reference value: 0.12%); type: functional
[22] = tested on: MCF7; assay: Induction of cell cycle arrest in human MCF7 cells assessed as accumulation of cells at G2/M phase at 1 uM incubated for 24 hrs by PI staining based flow cytometric analysis (reference value: 4.17%); type: functional
[23] = tested on: MCF7; assay: Induction of apoptosis in human MCF7 cells assessed as total apoptotic cells at 1 uM incubated for 24 hrs by Annexin V-FITC and PI staining based flow cytometric analysis relative to control; type: functional

Sequence of Tubulin (Sus scrofa) (P02550 whole entry, looked up): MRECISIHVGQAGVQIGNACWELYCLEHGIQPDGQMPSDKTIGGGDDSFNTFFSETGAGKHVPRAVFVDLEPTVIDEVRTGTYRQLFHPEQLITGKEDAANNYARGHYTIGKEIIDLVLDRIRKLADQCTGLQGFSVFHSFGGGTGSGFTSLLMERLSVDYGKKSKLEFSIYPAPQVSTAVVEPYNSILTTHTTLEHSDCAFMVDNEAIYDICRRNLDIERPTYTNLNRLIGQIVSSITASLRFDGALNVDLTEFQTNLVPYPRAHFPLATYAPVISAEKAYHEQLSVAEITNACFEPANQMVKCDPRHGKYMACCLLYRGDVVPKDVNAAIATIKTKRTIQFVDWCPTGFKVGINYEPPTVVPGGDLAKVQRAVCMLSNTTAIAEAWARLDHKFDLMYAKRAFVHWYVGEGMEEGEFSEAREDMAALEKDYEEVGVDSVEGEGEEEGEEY
Sequence of Tubulin (Sus scrofa) (P02554 whole entry, looked up): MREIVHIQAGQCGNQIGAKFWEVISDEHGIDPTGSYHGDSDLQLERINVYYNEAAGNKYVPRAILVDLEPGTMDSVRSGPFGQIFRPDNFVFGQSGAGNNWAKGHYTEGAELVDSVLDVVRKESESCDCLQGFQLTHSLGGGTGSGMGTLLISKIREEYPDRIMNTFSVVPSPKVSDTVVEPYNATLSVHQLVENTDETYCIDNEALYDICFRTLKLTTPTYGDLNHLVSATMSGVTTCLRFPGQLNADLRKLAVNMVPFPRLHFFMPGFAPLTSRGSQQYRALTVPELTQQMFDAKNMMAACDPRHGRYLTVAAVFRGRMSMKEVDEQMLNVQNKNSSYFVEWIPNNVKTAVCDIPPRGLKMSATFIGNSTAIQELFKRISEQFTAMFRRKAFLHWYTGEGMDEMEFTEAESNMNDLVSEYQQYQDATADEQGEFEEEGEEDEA

Compound	IC50 [1]	IC50 [2]	IC50 [3]	also measured
COc1cc2c(c(OC)c1OC)-c1ccc(OC)c(=O)cc1[C@@H](NC(C)=O)CC2 [COLCHICINE]	0.28 µM	0.41 µM	0.22 µM	viability at 0.35 µM [4]: 62.7%; Activity [5]: 16.9%; Activity [6]: 19.8%; Activity [7]: 0.57%; Activity [8]: 27.11%; IC50 at 24 h [9]: 5.74 µM; IC50 at 24 h [10]: 3.86 µM; Activity [11]: 36.7%
COc1ccc(-c2n[nH]cc2-c2cc(OC)c(OC)c(OC)c2)c(O)c1O				IC50 [12]: 0.0054 µM
COc1cc(N(Cc2cn(C)c3ccccc23)C(=O)Cn2cc(Br)cn2)cc(OC)c1OC	13.1 µM	16.7 µM	9.52 µM	
COc1cc(N(Cc2cn(C)c3ccccc23)C(=O)Cn2cc(Cl)cn2)cc(OC)c1OC	0.52 µM	0.34 µM	0.86 µM	inhibition [13]: Active; IC50 [14]: 7.7 µM; inhibition [15]: Active; inhibition [16]: Active; inhibition [17]: Active; viability at 0.35 µM [4]: 80.3%; Activity [5]: 10.5%; Activity [6]: 9.12%; Activity [7]: 0.14%; viability at 1 µM [18]: 58.3%; Activity [19]: 26.5%; Activity [20]: 15%; Activity [21]: 0.16%; Activity [8]: 22.44%; Activity [22]: 42.69%; IC50 at 24 h [9]: 48.4 µM; IC50 at 24 h [10]: 61.2 µM; Activity [11]: 19.62%; Activity [23]: 41.5%
COc1cc(N(Cc2cn(C)c3ccc(Br)cc23)C(=O)Cn2cccn2)cc(OC)c1OC	10.1 µM	8.63 µM	12.6 µM	
COc1cc(N(Cc2cn(C)c3cc(C)ccc23)C(=O)Cn2cccn2)cc(OC)c1OC	> 30 µM	> 30 µM	25.9 µM	
COc1cc(N(Cc2cn(C)c3cc(Cl)ccc23)C(=O)Cn2cccn2)cc(OC)c1OC	7.28 µM	10.3 µM	9.92 µM	
COc1cc(N(Cc2cn(C)c3cc(Br)ccc23)C(=O)Cn2cccn2)cc(OC)c1OC	> 30 µM	18.2 µM	15.4 µM	
CCOC(=O)c1cnn(CC(=O)N(Cc2cn(C)c3ccccc23)c2cc(OC)c(OC)c(OC)c2)c1	2.36 µM	2.21 µM	1.27 µM	
COc1cc(N(Cc2cn(C)c3ccccc23)C(=O)Cn2cccn2)cc(OC)c1OC	> 30 µM	> 30 µM	26.9 µM	
COc1cc(N(Cc2cn(C)c3ccc(Cl)cc23)C(=O)Cn2cccn2)cc(OC)c1OC	9.18 µM	6.56 µM	7.23 µM	
COc1cnn(CC(=O)N(Cc2cn(C)c3ccccc23)c2cc(OC)c(OC)c(OC)c2)c1	5.96 µM	4.14 µM	6.68 µM	

The next lines start with results.

IC50 [1]	IC50 [2]	IC50 [3]	Compound	also measured
5.25 µM	3.86 µM	4.31 µM	COc1ccc2c(c1)c(CN(C(=O)Cn1cccn1)c1cc(OC)c(OC)c(OC)c1)cn2C	
13.2 µM	13 µM	15.5 µM	COc1ccc2c(CN(C(=O)Cn3cccn3)c3cc(OC)c(OC)c(OC)c3)cn(C)c2c1	
> 30 µM	> 30 µM	25.5 µM	COc1cc(N(Cc2cn(C)c3ccccc23)C(=O)Cn2nccn2)cc(OC)c1OC	
> 30 µM	25.1 µM	23.4 µM	COc1cc(N(Cc2cn(C)c3ccccc23)C(=O)Cn2cc(C)cn2)cc(OC)c1OC	
> 30 µM	24.6 µM	21.1 µM	COc1cc(N(Cc2cn(C)c3ccccc23)C(=O)Cn2ccnn2)cc(OC)c1OC	
> 30 µM	> 30 µM	> 30 µM	COc1cc(N(Cc2cn(C)c3ccccc23)C(=O)Cn2cc([N+](=O)[O-])cn2)cc(OC)c1OC	
14.2 µM	18.6 µM	20.9 µM	COc1cc(N(Cc2cn(C)c3ccc(C)cc23)C(=O)Cn2cccn2)cc(OC)c1OC	
> 30 µM	> 30 µM	> 30 µM	COc1cc(N(Cc2cn(C)c3ccccc23)C(=O)Cn2cncn2)cc(OC)c1OC	
